NALP1 yeast inh: NALP1 inhibition. S. cerevisiae NALP1/ASC/caspase-1 growth, X-gal OD620, 72 h. inhibition, % at 10 µM. 0.61% of 280,000 active; in the data active = inhibition mostly above about 24%, no sharp cut-off; inactive = mostly below about 32%
PolyA inhibitor: yeast polyadenylation inhibition | S. cerevisiae SKY197-pL101 polyadenylation reporter, beta-gal luminescence; efflux-impaired pdr1/pdr3 knockout yeast; score 100 = 6 SD above DMSO | activity score, % at 12 µM | 0.02% of 300,000 active | AID 1875;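 active = lowest replicate activity score at least 50, where 100 means six control SD above control mean; inconclusive = lowest score under 50 but half or more replicates reach 50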;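 also: yeast exposed to compound for 9 h at 30 °C; higher score means more reporter readthrough which indicates perturbed polyadenylation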
T cruzi inh: blocks replication of Trypanosoma cruzi; T. cruzi beta-gal in NIH3T3, luminescence, 90 h; 1.4% of 300,000 active; AID 1885; inhibition, % (test concentration not listed);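 active = mean inhibition across valid replicates above about 55%, limit read from the data; inconclusive = mean below that limit but half or more replicates reach it; inactive = mean below it, under half of replicates reach it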;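 also: signal also drops with host cell toxicity which is not excluded here; 0% = plate median of DMSO wells and 100% = zero luminescence signal; higher percent means less beta-gal luminescence so fewer parasites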
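System: Mouse NIH/3T3 fibroblasts infected with β-gal-expressing T. cruzi Tulahuen C4 | Quantity: NIH/3T3 cells, 5,000 per well | Reagent: 5000 reporter trypomastigotes per well | Dosing: Compound pinned at 50 nL/well, DMSO | Schedule: 3 h host attachment, then at least 90 h co-culture | Detection: GalScreen luminescence, 60 min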
Calb FLC: affects C. albicans growth with fluconazole; 0.57% of 300,000 active; C. albicans CaCi-2 + fluconazole, Alamar Blue growth, 48 h; growth inhibition, % (concentration not given with the values); AID 1979;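 active = growth inhibition above about 58% in most replicates, limit read from the data, passing the limit was not always enough; inconclusive = exactly half the replicates above a set limit; inactive = most replicates below a set limit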;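 also: all wells also contain fluconazole at 8 µg/ml as a sub-toxic cotreatment; 0% = median of DMSO wells and 100% = median of geldanamycin control wells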
NLRP3 yeast inh: NALP3 inhibition in yeast; Yeast reconstituted NLRP3/ASC/caspase-1, beta-gal luminescence, 24 h; inhibition, % at 10 µM; 0.39% of 330,000 active; AID 2825;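 active = inhibition of 50% or more; inactive = inhibition below 50%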;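 also: plate controls were induced DMSO wells for no effect and uninduced yeast grown without galactose for full effect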
L major viab: inhibitors of Leishmania major promastigote growth; Leishmania major promastigotes, resazurin fluorescence viability; inhibition, % at 10 µM; 9% of 200,000 active; in the data active = inhibition above about 50%;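 also: promastigotes grown with compound for 44 hours at 28 °C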
* marks the source's active call; other numbers are inactive results; ? = inconclusive; . = no result shown. This excerpt belongs to a sample that is enriched for hits.

SMILES	NALP1 yeast inh	PolyA inhibitor	T cruzi inh	Calb FLC	NLRP3 yeast inh	L major viab
COCCCN(C(=O)c1cc(-c2ccco2)nc2ccccc12)c1c(N)n(Cc2ccccc2)c(=O)[nH]c1=O	.	-22	6	29	17	.
O=C(COc1ccc(Cl)cc1Cl)NCC(=O)N/N=C/c1c[nH]c2ccccc12	23	15	6	4	13	70*
Cc1cc(SCC(=O)Nc2c(C)n(C)n(-c3ccccc3)c2=O)n2c(nc3ccccc32)c1C#N	.	.	.	.	.	87*
CCOC(=O)N1CCc2c(sc(NC(=O)Cc3ccccc3)c2C(=O)c2ccc(OC)cc2)C1	2	-13	18	4	-3	.
O=C(CCN1C(=O)C2CC=CCC2C1=O)Nc1nc(-c2ccc(F)c(F)c2)cs1 (stereo unspecified)	.	.	.	.	1	.
Cc1ccc(C(=O)N(Cc2ccc3c(c2)OCO3)Cc2nc3ccccc3c(=O)[nH]2)cc1	-6	-10	11	-2	-2	96*
COc1ccc(NC(=O)c2ccc(NCCCN3CCOCC3)c([N+](=O)[O-])c2)cc1	10	-3	-2	2	33	55*
Cc1sc2nc(-c3ccccc3)[nH]c(=O)c2c1-c1ccccc1	24	-13	-24	8	23	-1
O=C(CN1CCOCC1)NCc1cc([N+](=O)[O-])ccc1O	19	2	-10	1	8	.
O=C(CN(Cc1ccccc1)C(=O)CCC(=O)Nc1nccs1)NCC1CCCO1 (stereo unspecified)	-7	7	-10	15	14	.
O=C(COC(=O)CCC(=O)c1ccc(Cl)cc1)NCC1CCCO1 (stereo unspecified)	-1	-17	-9	-4	10	-1
N=c1c2c(-c3ccccc3)c(-c3ccccc3)n(Cc3ccco3)c2ncn1Cc1ccco1	15	31	57*	?	-17	100*
Oc1ccccc1C1=Nc2nc3ccccc3n2C(c2ccccc2)C1 (stereo unspecified)	10	-6	16	1	32	91*
Cc1ccc(O)c(/C=N/NC(=O)C2=NNC(c3ccccc3)(c3ccccc3)C2)c1	-40	.	.	.	.	100*
CC1CN(C2CCN(C(=O)c3ccccc3Cl)CC2)CC(C)O1 (stereo unspecified)	36	10	2	0	11	88*
O=C(N/N=C/c1ccccc1OC(=O)c1ccc2c(c1)OCO2)c1cccc(F)c1	34	0	-2	-3	24	-5
O=C(/C=C/c1ccccc1)NC(=S)Nc1ccccc1	24	-5	-11	6	37	.
CS(=O)(=O)N(CC(=O)N1CCN(Cc2ccc3c(c2)OCO3)CC1)Cc1ccc(Cl)cc1	12	6	2	-40	2	98*
O=C(COc1ccc(Br)cc1CO)Nc1ccc(F)cc1	5	-9	-2	-4	17	1
Cc1ccc(S(=O)(=O)NCC(=O)NC2CC2)cc1	4	13	-4	-1	16	.
CC(C)Sc1nc2c(c(=O)n1C)SC(C)C2 (stereo unspecified)	.	7	2	-1	1	-4
O=C1CN(S(=O)(=O)c2ccccc2)CCN1	.	.	.	.	5	.
C=C(C)c1cccc(C(C)(C)NC(=O)Nc2ccc(C(N)=O)cc2)c1	3	-20	-8	83*	8	-1
CCCc1ccc(S(=O)(=O)N/N=C\c2ccc3c(c2)OCO3)cc1	2	19	-18	-10	-3	.
O=C(CN1C2=NCCCN2c2ccccc21)c1ccc(Cl)cc1Cl	25	-4	51	1	26	100*
SMILES	NALP1 yeast inh	PolyA inhibitor	T cruzi inh	Calb FLC	NLRP3 yeast inh	L major viab
COc1ccc(C(C(=O)NC2CCCC2)N(C(=O)c2ccoc2C)c2cc(C)cc(C)c2)cc1 (stereo unspecified)	30	27	11	9	2	23
CN(C)CCCN(C(=O)CCOc1ccccc1)c1nc2ccc(F)cc2s1	17	.	.	.	.	93*
Cc1ccc(SC(CC(=O)c2ccc(F)cc2)C(=O)O)cc1 (stereo unspecified)	4	-2	1	-3	5	.
Cc1ccc2nc(/C(C#N)=C\c3ccc([N+](=O)[O-])o3)[nH]c2c1	52*	.	67*	71	-15	100*
COc1ccccc1N(C)S(=O)(=O)c1ccc(C(=O)OCC(=O)N2CCCCCC2)cc1	-6	2	0	-17	12	100*
Cc1cc(C)nc(-n2nc(C)cc2NC(=O)CN2CCc3ccccc3C2)n1	5	-14	23	40	5	54*
O=C(Nc1ccc(-c2noc(CCc3ccccc3)n2)cc1)c1cccnc1	.	-7	-7	-7	26	50*
CCSc1nnc(NC(=O)C2CC(=O)N(Cc3ccc(C)cc3)C2)s1 (stereo unspecified)	-28	-1	4	6	10	4
CC(Oc1ccc(Cl)cc1Cl)C(=O)Nc1ccc(N2CCN(C)CC2)cc1 (stereo unspecified)	16	-2	15	6	23	100*
CCN(C(=O)Cn1cnc2c(nc3n2CCCCC3)c1=O)c1cccc(Cl)c1	-4	4	-5	3	13	.
CCOC(=O)c1ccc(NC(=S)Nc2cccc(C)n2)cc1	-27	-9	-7	-17	19	57*
CO/N=C/C=C1/N(C)c2ccccc2C1(C)C	2	5	-3	-7	2	2
Cc1cc(Cl)c(OCCOCCN2CCN(C)CC2)c(Br)c1	21	8	59*	0	18	.
COc1ccc(CCN2C(=O)CC(NNC(=O)c3ccc(F)cc3)C2=O)cc1OC (stereo unspecified)	24	-6	-2	-16	-2	3
CCOc1ccc(OCCNCc2ccc(OC(C)C(=O)N(C)C)c(OCC)c2)cc1 (stereo unspecified)	17	2	31	-2	10	.
CC1CCCN(CCC(=O)Nc2ccc(Br)cc2)C1 (stereo unspecified)	16	19	20	-7	15	53*
Cc1cc(C(=O)CCl)c(C)n1-c1cccc([N+](=O)[O-])c1	-18	-56	.	-3	-85	101*
COc1ccc(-c2cc(C(F)(F)F)n3ncc(C(=O)N4CCc5ccccc5C4)c3n2)cc1	10	.	63*	-6	13	29
CC(=O)N1CCc2c(sc(NC(=O)Cc3ccc(C)cc3C)c2C#N)C1	8	-7	22	14	5	.
Cc1cc(C(=O)CSc2n[nH]c(-c3ccccc3F)n2)c(C)n1Cc1cccs1	-5	-3	26	-24	17	83*
